How the values were obtained:
[1] = target: T1, Bromodomain-containing protein 4 (Mus musculus, UniProt Q9ESU6); assay: (§1) Inhibition of BRD4 in LPS-stimulated mouse RAW264.7 cells assessed as inhibition of NF-kappaB-mediated IL-6 expression preincubated for 30 mins followed by LPS stimulation measured after 24 hrs by ELISA; assay type: cell-based
In short: (§2)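 RAW264.7 cells grown in DMEM/10% FBS at 37 °C, 5% CO2, plated at 3 × 10^5 cells/mL, pretreated with inhibitor for 30 min. Medium was then replaced with LPS (1 µg/mL) plus inhibitor for 24 h. Compounds were diluted from DMSO to 0.28–50000 nM, final DMSO 0.05% (v/v). Supernatant IL-6 was measured by mouse ELISA read at 570 nm.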

[2] = target: Bromodomain-containing protein 4 (Mus musculus) (UniProt Q9ESU6); assay: as §1; assay type: cell-based; in short: as §2
[3] = target: Nucleosome-remodeling factor subunit BPTF (Homo sapiens, UniProt Q12830); assay: Displacement of fluorescein-labeled MS239 from recombinant human BPTF after 1 hr by fluorescence anisotropy assay
In short: (§3)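 Competition fluorescence anisotropy with His-tag-removed recombinant bromodomain (Ni-IDA purified, thrombin cleaved) at 0.25–1 µM, chosen so that 50–80% of probe is bound. FITC-labeled probe at 80 nM (≤2Kd), unlabeled ligand titrated, in PBS pH 7.4, read after 1 h at 25 °C. IC50 from curve fit, converted to Ki with the Nikolovska-Coleska correction to Cheng-Prusoff (one-site competitive). The resolvable Ki is limited by the probe Kd.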

[4] = target: T2, Bromodomain-containing protein 3 (Homo sapiens, UniProt Q15059); assay: Displacement of fluorescein-labeled MS574 from recombinant human BRD3 BrD2 after 1 hr by fluorescence anisotropy assay; in short: as §3
[5] = target: Histone acetyltransferase KAT2B (Homo sapiens, UniProt Q92831); assay: Displacement of fluorescein-labeled MS239 from recombinant human PCAF after 1 hr by fluorescence anisotropy assay; in short: as §3
[6] = target: SWI/SNF-related matrix-associated actin-dependent regulator of chromatin subfamily A member 4 (Homo sapiens, UniProt P51532); assay: Displacement of fluorescein-labeled MS239 from recombinant human SMARCA4 bromodomain after 1 hr by fluorescence anisotropy assay; in short: as §3
[7] = target: T3, Bromodomain-containing protein 4 (Homo sapiens, UniProt O60885); assay: Displacement of fluorescein-labeled MS574 from recombinant human BRD4 BrD2 after 1 hr by fluorescence anisotropy assay; in short: as §3
[8] = target: T4, Bromodomain-containing protein 7 (Homo sapiens, UniProt Q9NPI1); assay: Displacement of fluorescein-labeled MS226 from recombinant human BRD7 after 1 hr by fluorescence anisotropy assay; in short: as §3
T4 sequence (Q9NPI1 whole entry): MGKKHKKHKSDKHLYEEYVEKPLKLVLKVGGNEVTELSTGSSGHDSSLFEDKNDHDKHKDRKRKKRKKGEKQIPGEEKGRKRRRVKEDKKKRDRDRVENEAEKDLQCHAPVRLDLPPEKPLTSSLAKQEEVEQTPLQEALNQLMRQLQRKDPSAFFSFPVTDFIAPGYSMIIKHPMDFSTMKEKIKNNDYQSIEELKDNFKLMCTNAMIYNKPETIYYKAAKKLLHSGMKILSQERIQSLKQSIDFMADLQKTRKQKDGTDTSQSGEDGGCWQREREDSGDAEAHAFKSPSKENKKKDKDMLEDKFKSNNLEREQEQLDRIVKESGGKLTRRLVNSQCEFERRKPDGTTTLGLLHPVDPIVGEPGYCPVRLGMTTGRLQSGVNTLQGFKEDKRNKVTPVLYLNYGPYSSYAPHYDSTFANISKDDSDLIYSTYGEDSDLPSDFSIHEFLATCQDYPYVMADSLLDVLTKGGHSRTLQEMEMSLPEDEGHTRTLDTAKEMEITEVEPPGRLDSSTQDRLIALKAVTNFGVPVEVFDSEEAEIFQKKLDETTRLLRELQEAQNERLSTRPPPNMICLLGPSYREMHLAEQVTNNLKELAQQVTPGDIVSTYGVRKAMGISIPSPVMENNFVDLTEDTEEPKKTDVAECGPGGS

RAW264.7 = assay: Cytotoxicity against mouse RAW264.7 cells assessed as cell viability up to 100 uM after 24 hrs by MTT assay; assay type: cell-based; details: raw264.7, 24 h
In short: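 RAW264.7 macrophages seeded at 1 × 10^4 cells/well, settled 18 h at 37 °C, then exposed to inhibitors up to 100 µM for 24 h. Compounds were predissolved in DMSO and diluted in medium, final DMSO 0.05% (v/v). MTT (4 mg/ml) was added for 4 h at 37 °C, formazan solubilized in DMSO, and absorbance read at 570/630 nm.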

[9] = target: T3, Bromodomain-containing protein 4; assay: Displacement of fluorescein-labeled MS574 from recombinant human BRD4 BrD1 after 1 hr by fluorescence anisotropy assay; in short: as §3
CREB-binding protein = CREB-binding protein (Homo sapiens, UniProt Q92793); assay: Displacement of fluorescein-labeled MS226 from recombinant human CBP bromodomain after 1 hr by fluorescence anisotropy assay; in short: as §3
[10] = target: T1, Bromodomain-containing protein 4; assay: (§4) Inhibition of BRD4 in LPS-stimulated mouse RAW264.7 cells assessed as inhibition of NF-kappaB-mediated nitric oxide production preincubated for 30 mins followed by LPS stimulation measured after 24 hrs by spectrophotometric analysis; assay type: cell-based
In short: (§5)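 RAW264.7 cells in DMEM/10% FBS, plated at 3 × 10^5 cells/mL, pretreated with inhibitor 30 min, then LPS (1 µg/mL) plus inhibitor for 24 h. Inhibitor concentrations 0.28–50000 nM from DMSO stock, final DMSO 0.05% (v/v). Nitrite in the supernatant was measured spectrophotometrically at 520 nm.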

[11] = target: Bromodomain-containing protein 4 (Mus musculus) (UniProt Q9ESU6); assay: as §4; assay type: cell-based; in short: as §5
[12] = target: T2, Bromodomain-containing protein 3; assay: Displacement of fluorescein-labeled MS574 from recombinant human BRD3 BrD1 after 1 hr by fluorescence anisotropy assay; in short: as §3

T2 sequence (Q15059 whole entry): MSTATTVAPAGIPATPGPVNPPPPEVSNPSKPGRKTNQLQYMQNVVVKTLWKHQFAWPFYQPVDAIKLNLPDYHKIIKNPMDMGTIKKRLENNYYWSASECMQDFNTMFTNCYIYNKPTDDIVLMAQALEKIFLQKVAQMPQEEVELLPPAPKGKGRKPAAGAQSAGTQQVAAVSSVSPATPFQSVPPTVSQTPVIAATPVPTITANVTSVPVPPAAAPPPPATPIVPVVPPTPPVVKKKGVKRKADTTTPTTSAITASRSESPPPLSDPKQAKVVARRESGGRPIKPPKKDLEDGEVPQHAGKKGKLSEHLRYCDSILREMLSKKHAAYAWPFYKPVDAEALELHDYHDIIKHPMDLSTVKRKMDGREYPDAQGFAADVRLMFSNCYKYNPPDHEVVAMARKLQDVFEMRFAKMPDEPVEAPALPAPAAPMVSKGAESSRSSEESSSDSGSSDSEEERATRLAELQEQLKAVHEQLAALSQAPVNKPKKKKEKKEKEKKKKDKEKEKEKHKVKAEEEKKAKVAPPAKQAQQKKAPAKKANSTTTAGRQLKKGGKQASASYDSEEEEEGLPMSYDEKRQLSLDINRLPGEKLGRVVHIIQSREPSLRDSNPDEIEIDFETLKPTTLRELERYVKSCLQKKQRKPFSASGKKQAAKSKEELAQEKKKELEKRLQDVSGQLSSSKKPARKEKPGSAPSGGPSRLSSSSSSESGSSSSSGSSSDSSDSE
Chain of Histone acetyltransferase KAT2B (Q92831 whole entry): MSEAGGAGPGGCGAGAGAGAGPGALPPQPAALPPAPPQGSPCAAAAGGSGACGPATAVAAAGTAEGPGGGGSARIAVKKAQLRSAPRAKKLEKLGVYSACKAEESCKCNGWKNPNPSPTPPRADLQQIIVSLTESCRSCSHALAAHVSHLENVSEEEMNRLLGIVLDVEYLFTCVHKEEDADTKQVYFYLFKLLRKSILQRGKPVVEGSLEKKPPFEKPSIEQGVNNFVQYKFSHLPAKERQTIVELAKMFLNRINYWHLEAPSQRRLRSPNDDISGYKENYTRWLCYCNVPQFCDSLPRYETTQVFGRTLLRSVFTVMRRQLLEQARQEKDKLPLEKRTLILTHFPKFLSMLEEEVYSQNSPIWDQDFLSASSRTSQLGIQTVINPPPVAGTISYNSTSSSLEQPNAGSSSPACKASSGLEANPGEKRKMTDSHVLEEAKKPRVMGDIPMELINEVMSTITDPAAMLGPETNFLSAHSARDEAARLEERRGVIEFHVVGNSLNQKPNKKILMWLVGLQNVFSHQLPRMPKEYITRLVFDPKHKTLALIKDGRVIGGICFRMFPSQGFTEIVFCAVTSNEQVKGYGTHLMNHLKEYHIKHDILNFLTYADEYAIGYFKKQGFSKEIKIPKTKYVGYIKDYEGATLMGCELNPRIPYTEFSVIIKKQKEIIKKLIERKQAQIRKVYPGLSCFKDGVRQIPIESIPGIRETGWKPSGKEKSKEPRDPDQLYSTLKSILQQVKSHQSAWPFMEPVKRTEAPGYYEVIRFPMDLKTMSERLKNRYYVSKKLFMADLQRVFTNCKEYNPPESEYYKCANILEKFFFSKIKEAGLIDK
Chain of CREB-binding protein (Q92793 whole entry): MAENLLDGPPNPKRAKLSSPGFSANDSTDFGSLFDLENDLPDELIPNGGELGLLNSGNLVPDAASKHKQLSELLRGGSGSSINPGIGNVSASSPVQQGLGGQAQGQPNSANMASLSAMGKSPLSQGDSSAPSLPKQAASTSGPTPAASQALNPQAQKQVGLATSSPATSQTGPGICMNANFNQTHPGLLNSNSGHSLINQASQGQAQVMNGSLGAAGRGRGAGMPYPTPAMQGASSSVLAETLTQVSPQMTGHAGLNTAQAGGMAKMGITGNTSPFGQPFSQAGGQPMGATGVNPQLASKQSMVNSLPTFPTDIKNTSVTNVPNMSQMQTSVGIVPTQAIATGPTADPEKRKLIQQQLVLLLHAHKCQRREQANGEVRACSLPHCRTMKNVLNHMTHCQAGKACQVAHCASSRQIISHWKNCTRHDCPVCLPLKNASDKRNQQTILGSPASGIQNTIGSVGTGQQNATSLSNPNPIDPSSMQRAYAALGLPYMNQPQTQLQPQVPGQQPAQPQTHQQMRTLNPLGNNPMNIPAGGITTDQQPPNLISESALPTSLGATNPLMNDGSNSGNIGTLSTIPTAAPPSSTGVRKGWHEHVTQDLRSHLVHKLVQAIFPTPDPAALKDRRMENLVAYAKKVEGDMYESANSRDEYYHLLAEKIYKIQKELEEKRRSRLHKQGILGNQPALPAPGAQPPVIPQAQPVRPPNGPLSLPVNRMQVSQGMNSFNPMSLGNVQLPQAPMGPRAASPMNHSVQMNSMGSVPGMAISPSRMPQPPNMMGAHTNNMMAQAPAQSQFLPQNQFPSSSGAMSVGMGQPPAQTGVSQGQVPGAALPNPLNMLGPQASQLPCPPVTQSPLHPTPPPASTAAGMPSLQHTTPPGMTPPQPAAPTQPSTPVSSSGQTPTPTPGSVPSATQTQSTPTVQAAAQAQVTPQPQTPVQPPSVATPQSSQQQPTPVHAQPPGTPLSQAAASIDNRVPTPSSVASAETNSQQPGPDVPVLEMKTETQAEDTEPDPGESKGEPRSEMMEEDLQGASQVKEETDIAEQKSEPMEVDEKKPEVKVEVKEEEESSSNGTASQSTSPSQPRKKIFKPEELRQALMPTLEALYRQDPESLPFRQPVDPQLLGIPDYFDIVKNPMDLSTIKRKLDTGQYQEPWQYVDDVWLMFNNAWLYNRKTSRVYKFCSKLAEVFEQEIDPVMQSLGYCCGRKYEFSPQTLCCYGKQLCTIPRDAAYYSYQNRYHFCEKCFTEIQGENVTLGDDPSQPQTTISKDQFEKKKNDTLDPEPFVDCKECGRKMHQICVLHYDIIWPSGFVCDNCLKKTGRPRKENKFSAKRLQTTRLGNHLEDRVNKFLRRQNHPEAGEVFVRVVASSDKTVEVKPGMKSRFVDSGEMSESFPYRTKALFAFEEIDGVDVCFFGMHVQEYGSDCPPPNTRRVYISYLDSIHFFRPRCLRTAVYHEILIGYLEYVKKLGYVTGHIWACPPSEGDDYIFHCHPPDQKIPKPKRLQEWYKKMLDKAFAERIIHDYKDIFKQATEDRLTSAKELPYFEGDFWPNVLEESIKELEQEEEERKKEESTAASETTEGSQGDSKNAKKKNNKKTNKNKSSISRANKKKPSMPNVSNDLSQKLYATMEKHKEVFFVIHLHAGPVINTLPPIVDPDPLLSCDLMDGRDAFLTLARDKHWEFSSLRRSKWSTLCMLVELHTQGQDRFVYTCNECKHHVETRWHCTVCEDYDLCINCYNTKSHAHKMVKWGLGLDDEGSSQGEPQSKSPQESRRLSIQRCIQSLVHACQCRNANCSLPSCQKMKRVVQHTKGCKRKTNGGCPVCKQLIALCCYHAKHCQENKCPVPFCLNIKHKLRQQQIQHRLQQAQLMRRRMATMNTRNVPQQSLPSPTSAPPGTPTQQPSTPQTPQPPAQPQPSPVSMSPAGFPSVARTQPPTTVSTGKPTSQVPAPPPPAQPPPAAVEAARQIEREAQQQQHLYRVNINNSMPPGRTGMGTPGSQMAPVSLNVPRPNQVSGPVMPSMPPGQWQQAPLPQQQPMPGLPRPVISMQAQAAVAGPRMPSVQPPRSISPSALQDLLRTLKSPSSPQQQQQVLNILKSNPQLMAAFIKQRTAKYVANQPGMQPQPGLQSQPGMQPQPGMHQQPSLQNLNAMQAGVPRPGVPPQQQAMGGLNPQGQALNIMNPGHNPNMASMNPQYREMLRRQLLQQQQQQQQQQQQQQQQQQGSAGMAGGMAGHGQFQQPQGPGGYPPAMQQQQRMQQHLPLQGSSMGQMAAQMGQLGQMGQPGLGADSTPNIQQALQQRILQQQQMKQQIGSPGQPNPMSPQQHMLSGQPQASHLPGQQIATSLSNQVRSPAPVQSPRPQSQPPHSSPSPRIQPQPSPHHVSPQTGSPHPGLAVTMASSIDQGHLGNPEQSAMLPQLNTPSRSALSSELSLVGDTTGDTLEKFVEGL

- IC50 [1]: 23200 nM
- inhibition [2]: Dose-dependent effect
- Ki [3]: < 1700 nM
- Ki [4]: 220 nM
- Ki [5]: < 3340 nM
- Ki [6]: < 6560 nM
- Ki [7]: 440 nM
- Ki [8]: < 1430 nM
- Ki ([9]; read-out: Ki): 150 nM
- Ki ([9]; read-out: pKi (converted)): 151 nM
- Ki (CREB-binding protein): 5120 nM
- IC50 [10]: 38100 nM
- inhibition [11]: Dose-dependent effect
- Ki [12]: 290 nM
SMILES: Cc1cc(/N=N/c2ccc(S(=O)(=O)Nc3ccccn3)cc2)c(N)c(C)c1O
- Activity (RAW264.7): Non-toxic
